T1: Orco (Apocrypta bakeri, UniProt B0FAQ4)
T1 sequence (B0FAQ4 2-474): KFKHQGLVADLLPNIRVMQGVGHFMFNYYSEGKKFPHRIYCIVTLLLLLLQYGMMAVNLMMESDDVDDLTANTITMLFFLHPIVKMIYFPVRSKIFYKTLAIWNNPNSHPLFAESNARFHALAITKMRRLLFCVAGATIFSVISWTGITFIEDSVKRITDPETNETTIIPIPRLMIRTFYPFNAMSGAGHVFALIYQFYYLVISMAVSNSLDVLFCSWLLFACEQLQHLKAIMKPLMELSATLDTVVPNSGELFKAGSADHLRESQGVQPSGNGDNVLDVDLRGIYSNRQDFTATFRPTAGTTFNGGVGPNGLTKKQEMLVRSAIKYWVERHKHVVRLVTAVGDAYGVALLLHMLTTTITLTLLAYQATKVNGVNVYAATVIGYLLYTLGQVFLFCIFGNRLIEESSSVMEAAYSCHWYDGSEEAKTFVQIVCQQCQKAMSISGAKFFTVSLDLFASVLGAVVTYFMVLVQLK

T2: Orco V469A (Apocrypta bakeri, UniProt B0FAQ4, V469A)
T2 sequence (B0FAQ4 1-474 V469A): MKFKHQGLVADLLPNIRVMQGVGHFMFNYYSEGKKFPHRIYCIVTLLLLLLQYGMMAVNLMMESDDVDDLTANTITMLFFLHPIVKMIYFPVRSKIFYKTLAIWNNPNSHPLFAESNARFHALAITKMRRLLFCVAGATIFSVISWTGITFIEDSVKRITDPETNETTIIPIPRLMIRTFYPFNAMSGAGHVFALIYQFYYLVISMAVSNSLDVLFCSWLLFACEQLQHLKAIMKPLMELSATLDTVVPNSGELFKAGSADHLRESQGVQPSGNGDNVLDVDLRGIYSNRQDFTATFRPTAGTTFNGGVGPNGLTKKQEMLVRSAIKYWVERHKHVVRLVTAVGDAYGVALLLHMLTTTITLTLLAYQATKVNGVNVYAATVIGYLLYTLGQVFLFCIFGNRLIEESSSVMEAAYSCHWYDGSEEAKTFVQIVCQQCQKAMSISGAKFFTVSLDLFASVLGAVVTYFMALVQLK

T3: Orco L473A (Apocrypta bakeri, UniProt B0FAQ4, L473A)
T3 sequence (B0FAQ4 1-474 L473A): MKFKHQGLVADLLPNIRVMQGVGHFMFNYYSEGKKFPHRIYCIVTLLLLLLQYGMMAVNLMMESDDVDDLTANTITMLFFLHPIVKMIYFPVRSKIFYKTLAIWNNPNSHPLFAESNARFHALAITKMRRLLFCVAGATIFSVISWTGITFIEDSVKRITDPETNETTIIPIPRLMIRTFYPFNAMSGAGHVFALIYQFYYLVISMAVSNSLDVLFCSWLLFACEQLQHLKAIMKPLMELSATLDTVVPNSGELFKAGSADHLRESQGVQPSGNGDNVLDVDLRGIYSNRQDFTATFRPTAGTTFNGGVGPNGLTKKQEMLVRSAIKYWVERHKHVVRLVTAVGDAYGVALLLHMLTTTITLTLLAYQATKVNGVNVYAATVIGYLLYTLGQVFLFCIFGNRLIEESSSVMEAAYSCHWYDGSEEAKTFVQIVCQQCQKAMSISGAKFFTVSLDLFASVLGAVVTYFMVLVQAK

T4: Orco-Fab complex (Apocrypta bakeri, UniProt B0FAQ4)
T4 sequence (B0FAQ4 2-474): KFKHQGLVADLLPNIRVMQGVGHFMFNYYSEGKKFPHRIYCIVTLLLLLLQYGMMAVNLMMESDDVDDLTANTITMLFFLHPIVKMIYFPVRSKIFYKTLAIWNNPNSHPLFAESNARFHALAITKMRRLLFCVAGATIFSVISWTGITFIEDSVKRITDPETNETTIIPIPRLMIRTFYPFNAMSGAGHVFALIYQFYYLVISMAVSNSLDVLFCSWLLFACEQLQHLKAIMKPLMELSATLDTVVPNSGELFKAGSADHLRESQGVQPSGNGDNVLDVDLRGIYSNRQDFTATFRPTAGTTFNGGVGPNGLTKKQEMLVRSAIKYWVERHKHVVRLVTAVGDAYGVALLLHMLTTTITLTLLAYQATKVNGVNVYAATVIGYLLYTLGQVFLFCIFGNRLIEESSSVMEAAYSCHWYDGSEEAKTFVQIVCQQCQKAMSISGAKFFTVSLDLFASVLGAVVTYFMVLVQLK

T5: Orco T465A (Apocrypta bakeri, UniProt B0FAQ4, T465A)
T5 sequence (B0FAQ4 1-474 T465A): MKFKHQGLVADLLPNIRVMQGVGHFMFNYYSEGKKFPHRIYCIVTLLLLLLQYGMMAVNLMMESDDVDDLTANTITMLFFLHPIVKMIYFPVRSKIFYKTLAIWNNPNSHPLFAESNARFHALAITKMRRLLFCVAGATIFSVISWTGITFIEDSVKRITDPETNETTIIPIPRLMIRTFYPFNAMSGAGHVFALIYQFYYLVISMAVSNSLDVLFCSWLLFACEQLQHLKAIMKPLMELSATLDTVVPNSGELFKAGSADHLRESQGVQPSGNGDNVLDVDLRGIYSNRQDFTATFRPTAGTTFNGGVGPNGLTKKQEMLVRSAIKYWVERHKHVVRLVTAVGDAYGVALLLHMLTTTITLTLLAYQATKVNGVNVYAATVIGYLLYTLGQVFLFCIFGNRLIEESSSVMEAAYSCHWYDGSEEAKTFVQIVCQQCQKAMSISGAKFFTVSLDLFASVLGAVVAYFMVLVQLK

T6: Orco S458A (Apocrypta bakeri, UniProt B0FAQ4, S458A)
T6 sequence (B0FAQ4 1-474 S458A): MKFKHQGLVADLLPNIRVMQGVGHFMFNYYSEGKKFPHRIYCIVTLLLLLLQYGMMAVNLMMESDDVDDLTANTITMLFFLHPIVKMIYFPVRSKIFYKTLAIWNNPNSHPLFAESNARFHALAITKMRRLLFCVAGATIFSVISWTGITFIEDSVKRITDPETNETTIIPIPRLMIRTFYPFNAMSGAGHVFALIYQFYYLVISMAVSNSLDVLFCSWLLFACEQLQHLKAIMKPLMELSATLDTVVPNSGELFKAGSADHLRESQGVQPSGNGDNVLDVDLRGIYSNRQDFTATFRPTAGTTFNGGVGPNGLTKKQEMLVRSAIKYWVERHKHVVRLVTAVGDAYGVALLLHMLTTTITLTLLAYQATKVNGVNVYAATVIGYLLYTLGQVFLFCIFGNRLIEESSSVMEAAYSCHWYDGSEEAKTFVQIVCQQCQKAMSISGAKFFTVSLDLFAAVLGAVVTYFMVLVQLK


Experiments:
Orco [1] = biological target: T1, Orco; assay: Whole-cell voltage-clamp VUAA1 dose-response, HEK293 cell expressing Orco; format: cell-based
Method in brief: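 Whole-cell recording used Flp-In T-Rex 293 cells stably expressing GFP-tagged wild-type Orco, held at −80 mV. Bath: 135 mM NaCl, 5 mM KCl, 2 mM CaCl2, 2 mM MgCl2, 10 mM glucose, HEPES pH 7.3. Pipette: 150 mM KCl, 10 mM NaCl, 1 mM EDTA, HEPES pH 7.45. VUAA1 was diluted in bath solution and locally perfused. Current was normalised to the current at the highest concentration and Hill-fitted; four cells, mean ± s.d. Outside-out patches were held at −140 mV.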

Orco V469A = biological target: T2, Orco V469A; assay: Cell-based GCaMP assay, mutant Orco homomer; design: species or system A. bakeri; conditions: mutation of Val469 to alanine
Method in brief: (§1)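 Orco alone (A. bakeri wild-type or point mutant, or An. gambiae) was transfected with GCaMP6s into HEK293 cells by lipofectamine. After 4 h plus 24 h, cells were read in HEPES-buffered HBSS pH 7.4 with 5 mM CaCl2. VUAA1 was added after 34 s at seven concentrations plus zero, four wells each. GCaMP fluorescence (480/527 nm, 37 °C) was followed for 2 min. A Hill equation fitted to ΔF/Fo gave EC50 and n over N independent replicates.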

Orco [2] = biological target: T1, Orco; assay: Isothermal titration calorimetry; format: binding
Method in brief: (§2)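 A. bakeri Orco was expressed from baculovirus in HEK293S GnTi− cells, StrepTactin-purified and tag-cleaved in HBS/0.05% digitonin. It was used alone or complexed with Fab (1.5-fold molar excess) at ~10 μM monomer. VUAA1 (0.5 mM in the same buffer, 0.5% DMSO matched) was injected at 25 °C: 0.4 μL, then 19 × 2 μL, 150 s apart. A single-site fit (n fixed at 1, first injection excluded) gave Kd, ΔH and ΔQdil; three independent purifications.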

Orco L473A = biological target: T3, Orco L473A; assay: Cell-based GCaMP assay, mutant Orco homomer; design: species or system A. bakeri; conditions: mutation of Leu473 to alanine
Method in brief: as §1

Orco-Fab complex = biological target: T4, Orco-Fab complex; assay: Isothermal titration calorimetry; format: binding
Method in brief: as §2

Orco T465A = biological target: T5, Orco T465A; assay: Cell-based GCaMP assay, mutant Orco homomer; design: species or system A. bakeri; conditions: mutation of Thr465 to alanine
Method in brief: as §1

Orco S458A = biological target: T6, Orco S458A; assay: Cell-based GCaMP assay, mutant Orco homomer; design: species or system A. bakeri; conditions: mutation of Ser458 to alanine
Method in brief: as §1

cryo-EM structure = biological target: the molecule itself; assay: cryo-EM structure
[3] = ITC 25 °C, fitted parameter, mean ± s.d.
[4] = ITC 25 °C, single-site model, mean ± s.d.

Molecule	EC50 (Orco [1])	channel activation (Orco [1]; Orco expressed independently, whole-cell and outside-out patch recording)	Hill coefficient n (Orco [1]; whole-cell current, Hill fit, four independent cells, mean ± s.d.)	enhancement of apparent sensitivity of Orco homomers versus wild-type (Orco V469A)	Kd (Orco [2])	heat associated with sample dilution (ΔQdil) (Orco [2]; [3])	enthalpy of binding (ΔH) (Orco [2]; [4])	enhancement of apparent sensitivity of Orco homomers versus wild-type (Orco L473A)	Kd (Orco-Fab complex)	binding affinity of Orco-Fab complex for VUAA1 versus Orco (Orco-Fab complex; ITC)	heat associated with sample dilution (ΔQdil) (Orco-Fab complex; [3])	enthalpy of binding (ΔH) (Orco-Fab complex; [4])	VUAA1 responses in Orco homomers versus wild-type (Orco T465A)	VUAA1 responses in Orco homomers versus wild-type (Orco S458A)	stoichiometry N (cryo-EM structure)
CCc1ccc(NC(=O)CSc2nnc(-c3cccnc3)n2CC)cc1 [VUAA1]	64 ± 7 µM	activated	3.5 ± 0.5	10 fold	13 ± 1 µM	-1.0 ± 0.1 kcal/mol	-8.3 ± 0.6 kcal/mol	10 fold	18 ± 2 µM	retained its binding affinity	-1.0 ± 0.2 kcal/mol	-9.7 ± 0.4 kcal/mol	strongly attenuated	strongly attenuated	
Apocrypta bakeri Orco, purified (residues Lys2-Lys474, Strep-GFP tag cleaved) (receptor, UniProt B0FAQ4 2-474, looked up) KFKHQGLVADLLPNIRVMQGVGHFMFNYYSEGKKFPHRIYCIVTLLLLLLQYGMMAVNLMMESDDVDDLTANTITMLFFLHPIVKMIYFPVRSKIFYKTLAIWNNPNSHPLFAESNARFHALAITKMRRLLFCVAGATIFSVISWTGITFIEDSVKRITDPETNETTIIPIPRLMIRTFYPFNAMSGAGHVFALIYQFYYLVISMAVSNSLDVLFCSWLLFACEQLQHLKAIMKPLMELSATLDTVVPNSGELFKAGSADHLRESQGVQPSGNGDNVLDVDLRGIYSNRQDFTATFRPTAGTTFNGGVGPNGLTKKQEMLVRSAIKYWVERHKHVVRLVTAVGDAYGVALLLHMLTTTITLTLLAYQATKVNGVNVYAATVIGYLLYTLGQVFLFCIFGNRLIEESSSVMEAAYSCHWYDGSEEAKTFVQIVCQQCQKAMSISGAKFFTVSLDLFASVLGAVVTYFMVLVQLK															4

Reference: PMC6129982 (Nature, 2018)
